Experimental data from different studies.
Organism: Severe acute respiratory syndrome coronavirus 2

COC(=O)Nc1nc2cc(C3(O)c4ccccc4C(=O)N3c3cc(Cl)ccc3C)ccc2[nH]1 (centres unmarked) — inhibition (viral replication, inhibitor; Vero C1008; 1 µM): 40.3%
CN(Cc1cc(Br)cc(Br)c1N)C1CCCCC1 — IC50 (viral replication; Vero C1008): 2820 nM
C=C1[C@H](CO)[C@@H](O)C[C@@H]1n1cnc2c(=O)[nH]c(N)nc21 — IC50 (viral replication, inhibitor; Huh-7): 42 nM
CN(CCc1ccc(Cl)c(Cl)c1)CCN1CCCC1 — IC50 (viral replication, inhibitor; A549-ACE2): 1480 nM
Cn1c(C(=O)Nc2ccc3c(c2)OCCO3)cc2c(=O)n3ccccc3nc21 — inhibition (viral replication; Vero; 10 µM): 91.8%
CCCCCCCCCCCCCCCCOCCCOP(=O)(O)OC[C@H]1O[C@@](C#N)(c2ccc3c(N)ncnn23)[C@H](O)[C@@H]1O — EC90 (viral replication, inhibitor, qPCR; Vero C1008; 48 h): 730 nM
OC(CCN1CCCCC1)(c1ccccc1)C1CCCCC1 (centres unmarked) — IC50 (viral replication; Vero C1008): 8910 nM
CCN(C(C)=O)c1cccc(-c2ccnc3c(C#N)cnn23)c1 — inhibition (viral replication, inhibitor; Vero C1008; 1 µM): 42.1%
Cn1c(C(=O)Nc2ccc(Cl)cc2)cc2c(=O)n3ccccc3nc21 — inhibition (viral replication; Vero; 10 µM): 91.8%
CCCCCCCCCCCCCCCCCCOCCOP(=O)(O)OC[C@H]1O[C@@](C#N)(c2ccc3c(N)ncnn23)[C@H](O)[C@@H]1O — EC50 (viral replication, inhibitor, qPCR; Vero C1008): 300 nM
CCC(CC)COC(=O)[C@H](C)N[P@](=O)(OC[C@H]1O[C@@](C#N)(c2ccc3c(N)ncnn23)[C@H](O)[C@@H]1O)Oc1ccccc1 — inhibition (viral replication; Vero; 1 µM): 95.2%
CCCN(CCC)CCc1ccc(OC)c(OCCc2ccccc2)c1 — IC50 (viral replication; Vero C1008): 3890 nM
CCc1ccc(NC(=O)c2cc3c(=O)n4ccccc4nc3n2C)cc1 — inhibition (viral replication; Vero; 1 nM): 4.08%
[2H]C([2H])([2H])n1cc2cc(/N=c3\[nH]c(=O)n(Cc4ncn(C)n4)c(=O)n3Cc3cc(F)c(F)cc3F)c(Cl)cc2n1 — EC50 (viral replication, inhibitor, qPCR; 48 h): 18 nM
Clc1ccc(C(OCCN2CCCCC2)c2ccccc2)cc1 (centres unmarked) — IC50 (viral replication, inhibitor; A549-ACE2): 1510 nM
CCCCCCCCCCCCCCCCCCOC[C@H](COP(=O)(O)OC[C@H]1O[C@@](C#N)(c2ccc3c(N)ncnn23)[C@H](O)[C@@H]1O)OCc1ccccc1 — EC90 (viral replication, inhibitor, qPCR; Vero C1008; 48 h): 160 nM
Cc1cc(NC(=O)c2cc3c(=O)n4cccc(C)c4nc3n2C)ccc1Br — inhibition (viral replication; Vero; 1 µM): 74.7%
C=C[C@@](C)(/C=C/c1ccc(O)cc1)CCC=C(C)C — inhibition (cytopathic effect; Vero C1008; 3.125 µM): 0%
Cc1cccc(C)c1OCC(=O)N[C@@H](Cc1ccccc1)[C@@H](O)C[C@H](Cc1ccccc1)NC(=O)[C@H](C(C)C)N1CCCNC1=O — EC50 (viral replication, inhibitor; Vero C1008): < 100000 nM
COc1ccc2c(c1)c(CC(=O)O)c(C)n2C(=O)c1ccc(Cl)cc1 — EC50 (plaque formation; Vero C1008): ~100000 nM
N[C@@H](Cc1cc(I)c(Oc2cc(I)c(O)c(I)c2)c(I)c1)C(=O)O — EC50 (plaque formation, inhibitor; Vero C1008): 7000 nM
O=C(O[C@@H]1Cc2c(O)cc(O)cc2O[C@@H]1c1cc(O)c(O)c(O)c1)c1cc(O)c(O)c(O)c1 — inhibition (cytopathic effect, inhibitor; Vero C1008; 3.125 µM): 0%
O=C(NC1CCN(CCCCC2(C(=O)NCC(F)(F)F)c3ccccc3-c3ccccc32)CC1)c1ccccc1-c1ccc(C(F)(F)F)cc1 — IC50 (viral replication, inhibitor; Huh-7): 765 nM
OCCOCCN1CCN(C(c2ccccc2)c2ccc(Cl)cc2)CC1 (centres unmarked) — IC50 (viral replication, inhibitor; A549-ACE2): 3630 nM
O=C(/C=C/c1ccc(O)c(O)c1/C=C/c1ccc(O)c(O)c1)O[C@H](Cc1ccc(O)c(O)c1)C(=O)O — inhibition (cytopathic effect, inhibitor; Vero C1008; 0.7812 µM): 0%
Cc1ccc(NC(=O)c2cc3c(=O)n4cccc(C)c4nc3n2C)cc1Cl — inhibition (viral replication; Vero; 10 nM): 25.8%
CCC(CC)COC(=O)[C@H](C)N[P@](=O)(OC[C@H]1O[C@@](C#N)(c2ccc3c(N)ncnn23)[C@H](O)[C@@H]1O)Oc1ccccc1 — IC50 (viral replication, inhibitor; Huh-7): 6 nM
CCC(CC)COC(=O)[C@H](C)N[P@](=O)(OC[C@H]1O[C@@](C#N)(c2ccc3c(N)ncnn23)[C@H](O)[C@@H]1O)Oc1ccccc1 — EC50 (viral replication, inhibitor, qPCR; Vero C1008): 1130 nM
CCN(CC)CCCC(C)Nc1ccnc2cc(Cl)ccc12 (centres unmarked) — IC50 (viral replication, inhibitor; A549-ACE2): 912 nM
COc1ccc(C[C@@H]2c3cc(Oc4cc(C[C@@H]5c6cc(O)c(OC)cc6CCN5C)ccc4O)c(OC)cc3CCN2C)cc1 — inhibition (cytopathic effect; Vero C1008; 12.5 µM): 0%
CC1=NN(c2ccccc2)C(=O)C1 — IC50 (viral replication, inhibitor; Huh-7): > 2000 nM
O=C(Nc1ccccc1F)c1cc2c(=O)n3ccccc3nc2n1Cc1ccccc1 — inhibition (viral replication; Vero; 1 nM): 12.3%
CC(C)=CCc1c(O)ccc(C(=O)/C=C/c2ccc(O)cc2)c1O — inhibition (cytopathic effect; Vero C1008; 100 µM): 90%
CC(C)[C@H]1CC[C@H](C(=O)N[C@H](Cc2ccccc2)C(=O)O)CC1 — IC50 (viral replication, inhibitor; Huh-7): > 2000 nM
CN[C@@H](C)C(=O)N[C@H]1CN(C(=O)CC(C)C)CC[C@H]2CC[C@@H](C(=O)NC(c3ccccc3)c3ccccc3)N2C1=O — inhibition (viral replication, inhibitor; Vero C1008; 1 µM): 54%
CCN(CCO)CCCC(C)Nc1ccnc2cc(Cl)ccc12 (centres unmarked) — IC50 (viral replication, inhibitor; Huh-7): > 2000 nM
CCN(CC)CCCC(C)Nc1ccnc2cc(Cl)ccc12 (centres unmarked) — IC50 (viral replication, inhibitor; Vero C1008): 42000 nM
CN[C@@H](C)C(=O)N[C@H](C(=O)N1CCC[C@H]1C(=O)Nc1sc(-c2ncco2)nc1-c1ccccc1)C1CCCCC1 — inhibition (viral replication, inhibitor; Vero C1008; 1 µM): 42.2%
OCCN1CCN(CCCN2c3ccccc3C=Cc3ccccc32)CC1 — IC50 (viral replication; Vero C1008): 10000 nM
N#C[C@@]1(c2ccc3c(N)ncnn23)O[C@H](CO)[C@@H](O)[C@H]1O — EC50 (viral replication, inhibitor, qPCR; Vero C1008): 380 nM
CCCCCN(C(=O)NC)c1ccc2nc(CCCC)n(Cc3ccc(NC(=O)c4c(Cl)ccc(Cl)c4C(=O)O)cc3)c2c1 — inhibition (viral replication, inhibitor; Vero C1008; 1 µM): 44.5%
